Activity and EC50 data for 3 compounds are collected here from ChEMBL document CHEMBL1157731, “Novel KCNQ2/Q3 agonists as potential therapeutics for epilepsy and neuropathic pain” (J Med Chem, 2010).

Experiment [1] has as its target Sodium-dependent dopamine transporter (Homo sapiens) (UniProt Q01959). Kind of experiment: Binding affinity to DAT at 10 uM by displacement assay.
In experiment [2] the target is Substance-P receptor (Homo sapiens) (UniProt P25103). Kind of experiment: Displacement of [125I]BH-SP from NK1 receptor in human U373MG cells at 10 uM. It counts as cell-based. The note with it: U-373MG ATCC. Background: In a radioligand displacement assay an active substance lowers the binding of a labelled ligand.
Substance-P receptor (Homo sapiens), sequence (P25103 whole entry): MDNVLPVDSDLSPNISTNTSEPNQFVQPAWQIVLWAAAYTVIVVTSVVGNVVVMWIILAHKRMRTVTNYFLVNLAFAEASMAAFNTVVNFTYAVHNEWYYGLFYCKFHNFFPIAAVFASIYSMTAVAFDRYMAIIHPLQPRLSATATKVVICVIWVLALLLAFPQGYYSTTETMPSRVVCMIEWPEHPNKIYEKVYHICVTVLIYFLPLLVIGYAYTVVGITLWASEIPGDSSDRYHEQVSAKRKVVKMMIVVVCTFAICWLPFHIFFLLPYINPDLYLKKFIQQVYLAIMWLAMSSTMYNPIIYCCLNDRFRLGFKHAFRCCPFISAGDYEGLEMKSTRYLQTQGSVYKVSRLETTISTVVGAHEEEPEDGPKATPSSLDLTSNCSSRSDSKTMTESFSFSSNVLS
Experiment [3] concerns the target Sodium-dependent serotonin transporter (Homo sapiens) (UniProt P31645). Kind of experiment: Binding affinity to SERT at 10 uM by displacement assay.
The target of experiment [4] is T1, Alpha-2A adrenergic receptor (Homo sapiens) (UniProt P08913).
T1 sequence (whole entry): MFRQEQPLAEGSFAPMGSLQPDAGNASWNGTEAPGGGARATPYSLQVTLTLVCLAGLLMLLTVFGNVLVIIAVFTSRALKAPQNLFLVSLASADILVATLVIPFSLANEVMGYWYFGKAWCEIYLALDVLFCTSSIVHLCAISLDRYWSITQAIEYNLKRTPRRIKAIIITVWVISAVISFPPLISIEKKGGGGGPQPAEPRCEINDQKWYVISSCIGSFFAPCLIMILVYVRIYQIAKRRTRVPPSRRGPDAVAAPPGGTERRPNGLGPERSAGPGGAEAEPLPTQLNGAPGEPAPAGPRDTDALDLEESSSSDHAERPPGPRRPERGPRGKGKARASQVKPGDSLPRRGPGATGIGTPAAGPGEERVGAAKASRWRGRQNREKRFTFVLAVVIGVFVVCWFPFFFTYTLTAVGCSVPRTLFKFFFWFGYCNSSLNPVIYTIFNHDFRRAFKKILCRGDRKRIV
Kind of experiment: Displacement of radioligand from alpha 2 adrenergic receptor at 10 uM.

The nature of experiment [5]: Displacement of radioligand from GABAB receptor at 10 uM.
The subject of experiment [6] is Rattus norvegicus. Kind of experiment: Anticonvulsant activity in po dosed Sprague-Dawley rat assessed as inhibition of pentylenetetrazole-induced seizure treated 30 mins before PTZ challenge. It counts as functional, organism-based. In short, it runs like this:
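Male Sprague-Dawley rats received compound po in 0.5% methylcellulose (1 mL/kg) 30 min before PTZ 85 mg/kg sc. Latency to tonic-clonic seizure timed from PTZ injection. No seizure within 15 min scored as protected (latency 15 min). EC50 derived from latency scores.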

Experiment [7] is described as follows: Displacement of radioligand from NMDA receptor at 10 uM.
Experiment [8] deals with T2, B2 bradykinin receptor (Homo sapiens) (UniProt P30411).
T2 sequence (whole entry): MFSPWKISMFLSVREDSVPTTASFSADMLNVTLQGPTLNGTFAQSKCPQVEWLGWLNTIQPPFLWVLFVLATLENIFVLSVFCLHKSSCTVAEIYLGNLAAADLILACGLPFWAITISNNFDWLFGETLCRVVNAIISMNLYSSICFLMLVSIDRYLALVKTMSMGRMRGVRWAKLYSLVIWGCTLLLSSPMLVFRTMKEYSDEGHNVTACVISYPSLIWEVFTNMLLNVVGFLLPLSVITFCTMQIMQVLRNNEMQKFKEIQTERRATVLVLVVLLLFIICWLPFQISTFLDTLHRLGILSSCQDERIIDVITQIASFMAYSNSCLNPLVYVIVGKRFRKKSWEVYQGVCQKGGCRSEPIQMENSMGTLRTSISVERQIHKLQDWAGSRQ
Kind of experiment: Displacement of [3H]bradykinin from human recombinant bradykinin B2 receptor expressed in CHO cells. It counts as cell-based.

Experiment [9] can be described thus: Binding affinity to vasopressin V1 receptor at 10 uM by displacement assay.
For a further experiment, the system named is Mus musculus. Kind of experiment: Anticonvulsant activity against maximal electroshock-induced seizures in po dosed CD1 mouse model treated 30 mins before electroshock application. In kind it is functional, organism-based. In short, it runs like this: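 Male CD-1 mice dosed po (10 mL/kg in 5% DMSO/95% of 0.5% HPMC/1% Tween 80) 30 min before corneal electroshock at 50 mA for 0.2 s, with 1% proparacaine in each eye. Latency to hindlimb extension recorded to 0.1 s. No extension within 6 s scored as protected (latency 6 s). Reported as protected/tested (8 per group), or EC50 derived from latency scores.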

For experiment [10], the species on record is Rattus norvegicus. Kind of experiment: Displacement of [125I]peptide YY from neuropeptide Y receptor in rat cerebral cortex at 10 uM. It counts as tissue-based.
In experiment [11] the target is T3, Glucocorticoid receptor (Homo sapiens) (UniProt P04150).
T3 sequence (whole entry): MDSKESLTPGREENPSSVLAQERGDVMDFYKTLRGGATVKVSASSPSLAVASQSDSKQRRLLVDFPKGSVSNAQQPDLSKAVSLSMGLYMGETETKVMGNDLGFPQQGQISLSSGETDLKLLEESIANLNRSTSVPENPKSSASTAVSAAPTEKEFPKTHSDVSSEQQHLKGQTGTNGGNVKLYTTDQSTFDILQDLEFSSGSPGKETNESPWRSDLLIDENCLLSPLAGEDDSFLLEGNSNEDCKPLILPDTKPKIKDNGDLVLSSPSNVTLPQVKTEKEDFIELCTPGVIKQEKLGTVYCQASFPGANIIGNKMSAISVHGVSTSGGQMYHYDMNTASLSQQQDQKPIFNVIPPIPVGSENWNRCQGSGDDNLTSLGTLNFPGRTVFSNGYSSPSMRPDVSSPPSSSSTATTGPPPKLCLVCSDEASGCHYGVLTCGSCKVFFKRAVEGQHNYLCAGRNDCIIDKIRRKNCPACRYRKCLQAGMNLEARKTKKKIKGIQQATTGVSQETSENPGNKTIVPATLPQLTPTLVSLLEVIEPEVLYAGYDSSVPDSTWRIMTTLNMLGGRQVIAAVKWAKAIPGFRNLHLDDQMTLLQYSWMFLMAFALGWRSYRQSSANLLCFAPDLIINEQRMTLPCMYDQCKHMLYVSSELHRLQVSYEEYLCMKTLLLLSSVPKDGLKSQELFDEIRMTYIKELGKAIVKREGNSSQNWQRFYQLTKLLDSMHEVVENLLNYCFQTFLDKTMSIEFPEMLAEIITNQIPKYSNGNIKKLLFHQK
Kind of experiment: Binding affinity to glucocorticoid receptor at 10 uM by displacement assay.

The target in experiment [12] is Histamine H1 receptor (Homo sapiens) (UniProt P35367). Kind of experiment: Displacement of radioligand from histamine H1 receptor at 10 uM.
Histamine H1 receptor (Homo sapiens), sequence (P35367 whole entry): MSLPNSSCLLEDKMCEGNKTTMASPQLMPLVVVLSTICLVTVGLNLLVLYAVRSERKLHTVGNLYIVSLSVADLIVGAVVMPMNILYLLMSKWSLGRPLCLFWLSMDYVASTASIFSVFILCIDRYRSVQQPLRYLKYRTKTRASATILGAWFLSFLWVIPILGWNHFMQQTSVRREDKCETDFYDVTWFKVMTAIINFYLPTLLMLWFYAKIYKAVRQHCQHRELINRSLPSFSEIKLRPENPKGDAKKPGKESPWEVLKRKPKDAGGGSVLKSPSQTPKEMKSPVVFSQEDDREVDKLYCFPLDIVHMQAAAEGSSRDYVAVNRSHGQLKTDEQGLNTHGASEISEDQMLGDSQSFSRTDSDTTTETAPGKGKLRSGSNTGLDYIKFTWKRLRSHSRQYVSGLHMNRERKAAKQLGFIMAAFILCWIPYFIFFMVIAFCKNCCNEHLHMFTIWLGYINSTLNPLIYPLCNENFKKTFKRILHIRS
Experiment [13] concerns the target T4, Adenosine receptor A1 (Homo sapiens) (UniProt P30542).
T4 sequence (whole entry): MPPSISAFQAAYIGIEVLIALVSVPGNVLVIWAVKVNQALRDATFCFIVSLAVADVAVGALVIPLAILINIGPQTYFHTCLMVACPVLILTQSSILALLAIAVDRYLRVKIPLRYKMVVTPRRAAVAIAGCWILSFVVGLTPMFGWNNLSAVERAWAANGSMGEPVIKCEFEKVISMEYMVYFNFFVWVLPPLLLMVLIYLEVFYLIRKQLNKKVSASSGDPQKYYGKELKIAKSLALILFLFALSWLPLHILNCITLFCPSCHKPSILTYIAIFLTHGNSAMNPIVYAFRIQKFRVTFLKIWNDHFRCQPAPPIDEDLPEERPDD
Kind of experiment: Displacement of [3H]CCPA from human recombinant adenosine A1 receptor expressed in CHO cells at 10 uM. It counts as cell-based.

The structures appear in SMILES notation.

Sodium-dependent dopamine transporter (Homo sapiens), sequence (Q01959 whole entry): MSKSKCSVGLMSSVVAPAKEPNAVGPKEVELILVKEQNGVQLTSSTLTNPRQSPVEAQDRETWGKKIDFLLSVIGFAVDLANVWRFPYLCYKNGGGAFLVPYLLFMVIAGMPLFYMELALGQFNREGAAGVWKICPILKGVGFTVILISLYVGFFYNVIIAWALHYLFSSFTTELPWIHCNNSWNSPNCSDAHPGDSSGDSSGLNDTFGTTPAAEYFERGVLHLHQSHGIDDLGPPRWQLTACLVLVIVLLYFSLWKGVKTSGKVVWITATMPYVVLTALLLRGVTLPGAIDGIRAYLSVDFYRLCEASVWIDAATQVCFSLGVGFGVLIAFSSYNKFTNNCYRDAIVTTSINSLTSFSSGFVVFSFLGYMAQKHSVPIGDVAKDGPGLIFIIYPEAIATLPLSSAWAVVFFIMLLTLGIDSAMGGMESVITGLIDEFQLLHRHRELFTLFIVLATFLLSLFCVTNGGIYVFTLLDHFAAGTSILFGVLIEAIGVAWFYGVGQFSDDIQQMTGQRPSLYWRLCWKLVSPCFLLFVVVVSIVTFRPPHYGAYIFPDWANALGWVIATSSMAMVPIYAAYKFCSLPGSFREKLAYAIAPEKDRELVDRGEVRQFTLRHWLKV
Sodium-dependent serotonin transporter (Homo sapiens), sequence (P31645 whole entry, looked up): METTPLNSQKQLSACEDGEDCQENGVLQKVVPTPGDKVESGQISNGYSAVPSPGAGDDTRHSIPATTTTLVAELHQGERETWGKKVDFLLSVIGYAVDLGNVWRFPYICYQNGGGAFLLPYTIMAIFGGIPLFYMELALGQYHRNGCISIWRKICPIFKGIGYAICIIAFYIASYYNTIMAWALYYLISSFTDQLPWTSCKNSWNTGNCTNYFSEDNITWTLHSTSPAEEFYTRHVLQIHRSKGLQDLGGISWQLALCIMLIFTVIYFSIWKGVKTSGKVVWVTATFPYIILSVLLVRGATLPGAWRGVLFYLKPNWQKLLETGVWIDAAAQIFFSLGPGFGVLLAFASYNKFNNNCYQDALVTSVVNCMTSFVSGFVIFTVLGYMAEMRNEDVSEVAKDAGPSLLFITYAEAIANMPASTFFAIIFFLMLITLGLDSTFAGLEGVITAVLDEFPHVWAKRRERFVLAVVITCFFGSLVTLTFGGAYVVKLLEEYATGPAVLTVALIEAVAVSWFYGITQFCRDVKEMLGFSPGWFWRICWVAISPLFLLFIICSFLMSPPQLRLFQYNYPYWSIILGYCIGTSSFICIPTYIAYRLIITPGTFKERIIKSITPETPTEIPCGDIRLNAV

`Cn1/c(=N/NC(=O)CC2CCCC2)sc2cc(OC(F)(F)F)ccc21`: the Activity in experiment [1] turned out to be 21%; in experiment [2], 21%; in experiment [3], 20%; in experiment [4] it was 0%; in [5] it was 12%; in experiment [7] it was 0%. Besides, the Activity in experiment [8] is 49%; in experiment [9], 22%; in the experiment filed under Rattus norvegicus [10], 33%; in [11], 14%; in [12], 0%; in experiment [13] it was 0%. Also, the EC50 in the experiment on Rattus norvegicus [6] was 7.5 mg/kg; in the experiment with Mus musculus, less than 10 mg/kg.
Take `Cn1/c(=N/NC(=O)CC(C)(C)C)sc2cc(OC(F)(F)F)ccc21`: the Activity in experiment [1] was 0%; in experiment [2], 0%; in experiment [3], 0%; in [4], 0%; in experiment [5], 16%; in experiment [7] it was 0%. Further, the Activity in [8] turned out to be 0%; in [9] it was 12%; in the experiment listed under Rattus norvegicus [10], 0%; in [11] it was 0%; in experiment [12] it was 22%; in experiment [13], 0%. For the same compound, the results for the EC50 in the experiment on Rattus norvegicus [6] and with Mus musculus were 3.8 mg/kg and 4.4 mg/kg, respectively.
Turning to `CC(C)OC(=O)N/N=c1\sc2cc(OC(F)(F)F)ccc2n1C`, the Activity was determined as 0% in experiment [1]; 10% in [2]; 14% in experiment [3]; 0% in experiment [4]; 0% in [5]; 0% in experiment [7]. The Activity in experiment [8] amounted to 0%; in [9], 0%; in the experiment listed under Rattus norvegicus [10] it was 0%; in experiment [11], 0%; in experiment [12] it was 0%; in experiment [13] it was 11%. The values for the EC50 with Rattus norvegicus [6] and with Mus musculus were 2.6 mg/kg and 8.8 mg/kg, respectively.
